This is an account of results in ChEMBL document CHEMBL1128415 (J Med Chem, 1995).

One test relates to Rattus norvegicus. The test can be described thus: Effective dose to inhibit AII-induced pressor response in pithed rats, was determined in vivo after intraduodenal administration. To be noted: read-out: ID50 (the source's name).
Test [1] deals with T1, Angiotensin II receptor (AT-1) type-1 (Rattus norvegicus, UniProt P29089+P25095).
T1 sequence (P29089 whole entry): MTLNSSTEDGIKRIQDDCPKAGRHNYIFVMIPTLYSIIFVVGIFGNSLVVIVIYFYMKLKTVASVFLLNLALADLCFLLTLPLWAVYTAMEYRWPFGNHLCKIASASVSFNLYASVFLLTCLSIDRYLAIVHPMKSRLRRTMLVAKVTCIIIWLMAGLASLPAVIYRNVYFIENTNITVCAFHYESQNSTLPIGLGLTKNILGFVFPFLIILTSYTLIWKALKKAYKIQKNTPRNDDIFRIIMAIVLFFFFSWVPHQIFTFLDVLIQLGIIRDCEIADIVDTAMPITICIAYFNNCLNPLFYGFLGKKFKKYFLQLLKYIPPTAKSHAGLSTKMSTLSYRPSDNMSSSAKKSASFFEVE
T1 sequence (P25095 whole entry): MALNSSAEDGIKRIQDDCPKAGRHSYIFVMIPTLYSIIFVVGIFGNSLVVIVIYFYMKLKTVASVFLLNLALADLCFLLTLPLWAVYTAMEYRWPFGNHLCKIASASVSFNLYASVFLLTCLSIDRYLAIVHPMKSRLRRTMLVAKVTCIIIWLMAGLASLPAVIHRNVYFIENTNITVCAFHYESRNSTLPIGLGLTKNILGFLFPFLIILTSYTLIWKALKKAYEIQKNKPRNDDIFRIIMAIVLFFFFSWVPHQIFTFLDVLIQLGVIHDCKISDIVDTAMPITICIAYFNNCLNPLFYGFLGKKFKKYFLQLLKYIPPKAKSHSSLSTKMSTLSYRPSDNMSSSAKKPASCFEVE
The test can be described thus: Specific binding inhibition of [125I]AII to Angiotensin II receptor, type 1 in rat liver membrane. It is filed as cell membranes.

The target of test [2] is T2, Angiotensin II receptor (AT-1) type-1 (Rattus norvegicus) (UniProt P29089+P25095). The test can be described thus: Inhibition of pressor response induced by infusion of AII in rats when dose is administered intravenously. Type of test: functional. The method in brief: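 Normotensive Sprague-Dawley pithed rats (n = 4), BP recorded by carotid catheter. AII 0.75 μg/kg injected via jugular vein; three control responses taken. Each later AII challenge followed, by 5 min, an iv injection of antagonist at increasing doses, in water or water with 2 equiv NaOH.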

Test [3] addresses T2, Angiotensin II receptor (AT-1) type-1 (Rattus norvegicus). The test can be described thus: Inhibition of pressor response induced by infusion of angiotensin II in rats, administered perorally. It is filed as functional. The method in brief:
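Sprague-Dawley rats (n = 18-28) dosed by gastric tube in groups; vehicle water or water with 2 equiv NaOH; controls given water. At 50 min rats anaesthetised, pithed, ventilated, with carotid and jugular catheters. At 1 h post-dose AII 0.75 μg/kg iv given.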

Some results are limits rather than exact numbers.

As usually defined, the IC50 is the concentration needed to halve the response being measured. Low values mean inhibition by little substance, high ones a need for much substance.

Turning to `CCCCc1nc(SC)c(C(=O)O)n1Cc1ccc(-c2ccccc2S(=O)(=O)NS(=O)(=O)CC)cc1`, the ED50 in the test with Rattus norvegicus is above 1 mg/kg. In test [1], this molecule had an IC50 of 1.1 nM.

`CCCCc1nc(SC)c(C(=O)O)n1Cc1ccc(-c2ccccc2S(=O)(=O)NC(=O)Cc2ccccc2)cc1`: the ID50 was 0.44 mg/kg in test [2] and 1.75 mg/kg in test [3]. The molecule also returned an IC50 in test [1] of 0.08 nM.

Turning to `CCCCc1nc(SC)c(C(=O)O)n1Cc1ccc(-c2ccccc2S(=O)(=O)NC(=O)OCC(C)C)cc1`, the ID50 is 0.15 mg/kg in test [2] and 0.43 mg/kg in test [3]. The molecule further showed an IC50 in test [1] of 0.2 nM.

With `CCCCc1nc(SC)c(C(=O)O)n1Cc1ccc(-c2ccccc2S(=O)(=O)NC(=O)CCC)cc1`, the values for the ID50 in test [2] and in test [3] were 0.06 mg/kg and 0.95 mg/kg, respectively. Further, in test [1], the IC50 stood at 0.2 nM.

Regarding `CCCCc1nc(SC)cn1Cc1ccc(-c2ccccc2S(=O)(=O)NC(=O)NCCC)cc1`, the results for the ID50 in test [2] and in test [3] were 0.7 mg/kg and above 10 mg/kg, respectively. This molecule showed an IC50 in test [1] of 2.6 nM.

For the molecule `C=CCNC(=O)NS(=O)(=O)c1ccccc1-c1ccc(Cn2c(CCCC)nc(SC)c2C(=O)O)cc1`, the ID50 in test [2] worked out at 0.11 mg/kg; in test [3], 0.57 mg/kg. This molecule also gave an IC50 in test [1] of 1.1 nM.

In the case of `CCCCc1nc(SC)c(C(=O)NC(C)=O)n1Cc1ccc(-c2ccccc2S(=O)(=O)NC(=O)NCCC)cc1`, the ID50 in test [2] was 0.09 mg/kg; in test [3], 3.01 mg/kg. Besides, in test [1], the IC50 is recorded as 1.7 nM.
